# From PubChem BioAssay
# MT stabilizer – microtubule stabilizers in HeLa cells | HeLa tubulin immunostaining HCS, 24 h; share of cells brighter than vehicle mean+2SD | % tubulin-high responders, % at 10 µM | 0.83% of 200,000 active | AID 2205;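 active means plate Z-score above 3 for both tubulin-high and condensed-nucleus cell shares, with cell loss under 80%, at 10 µM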;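 further: anti alpha tubulin signal scored within the nucleus-defined area of each cell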
# APP 5UTR inh – APP translation inhibition. 0.82% of 190,000 active. inhibition, % at 2 µM. SH-SY5Y APP 5'UTR-luciferase reporter, luminescence;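 active means inhibition above a set limit, derived from the sample mean plus 3 SD, cut at about 45% in these data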
# BaF3 parental – counter-screen for JAK2V617F inhibitors: parental Ba/F3 viability inhibitors. CellTiter-Glo ATP luminescence. inhibition, % at 5.6 µM. 1.1% of 220,000 active;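 active means inhibition above a per-campaign cutoff, the mean inhibition of all tested compounds plus 3 SD, cut at about 27% in these data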;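 further: 0% = DMSO wells and 100% = JAK Inhibitor I control wells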
# bCat nuc transl – alters nuclear translocation of beta-catenin in HeLa cells | immunofluorescence imaging | nuclear translocation activity, % at 5 µM | 0.3% of 190,000 active | AID 1665;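 active means nuclear translocation activity above 50% at 5 µM, with a well cell count of 50 or more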;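 further: per-cell ratio of nuclear to cytoplasmic median beta-catenin stain intensity; plate controls were DMSO negative control for no effect and GSK-3 inhibitor IX positive control for full effect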
#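 Test system: human HeLa cells, endogenous beta-catenin. Times: 24 h compound exposure, 37°C. Measured by: beta-catenin immunofluorescence imaging with DAPI.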
# IEC-6 cytotox – counter-screen for KLF5 inhibitors: cytotoxicity in IEC-6 cells; inhibition, % at 5 µM; 0.78% of 290,000 active; IEC-6 cytotoxicity, luminescence viability; AID 1825; in the data active means inhibition above about 22%;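 further: 0% = plate median of test compound wells and 100% = cytotoxic reference compound wells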
# Ba/F3 V617F tox – reduce viability of Ba/F3 cells dependent on JAK2V617F; Ba/F3 EpoR-JAK2V617F viability, ATP luminescence; inhibition, % at 5.6 µM; 1.1% of 220,000 active;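 active means inhibition above the campaign mean plus 3 SD over all tested compounds, cut at about 24% in these data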;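 further: cytokine-independent growth of Ba/F3 cells driven by EpoR plus mutant JAK2; 0% = DMSO-treated cells and 100% = JAK inhibitor I control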
# Active calls of the source: *; nt = no result shown. Only some compounds are listed: those with a hit (about 2.2% of all), similar ones and a draw of the others.
SMILES,MT stabilizer,APP 5UTR inh,BaF3 parental,bCat nuc transl,IEC-6 cytotox,Ba/F3 V617F tox
CCOc1cc(C2C3=C(CCCC3=O)NC3=C2C(=O)CCC3)cc(Cl)c1O,nt,nt,nt,0,nt,nt
CC(C)(C)c1ccc(-c2noc(CCC(=O)NCc3ccco3)n2)cc1,4,68*,26,-2,-1,-3
CCOC(=O)c1cccc(NC(=O)CC2Oc3ccccc3NC2=O)c1 (centres undefined),nt,nt,nt,nt,3,nt
COc1ccccc1-n1cnc2cc(NCc3ccccn3)ccc21,30*,-45,5,nt,1,-3
CC(C)C[C@H](NC(=O)c1cc2cc(Cl)ccc2n1C)C(=O)N1CCC(C(=O)O)CC1,nt,nt,nt,nt,-4,nt
COCCCNC(=S)NNC(=O)C1CC1c1ccc(C(C)(C)C)cc1 (centres undefined),2,-17,38*,-2,-2,7
CCCn1c(/C=N/Nc2nc3ccccc3[nH]2)nc2ccccc21,5,74*,3,-1,-7,-2
Cc1cc(C(=O)N/N=C/c2cc(N=Nc3ccccc3)ccc2O)n[nH]1,5,50*,10,-1,0,5
CCOC(=O)c1oc2ccc(S(=O)(=O)n3nc(-c4ccc(Cl)cc4)cc3N)cc2c1C,17*,10,3,-2,-1,-4
CCN1CCc2c(C#N)c(NCc3ccccc3)nc(N(CC)CC)c2C1,3,5,50*,-2,-11,19
COc1ccc(Nc2nc3cc(C)ccc3cc2C#N)c(OC)c1,21*,92*,3,23,-3,-3
CSc1ncc(C(=O)Nc2ccc(C(C)=O)cc2)c(-c2ccccc2)n1,nt,nt,nt,nt,11,nt
Cc1ccc(/C=N/NC(=O)c2cccc([N+](=O)[O-])c2)o1,3,62*,6,-1,1,3
CCCCCCCC#Cc1ccccc1/C=N/S(=O)c1ccc(C)cc1 (centres undefined),5,19,38*,nt,-2,8
Cc1ccc(N(O)C(=O)NCCCCNC(=O)N(O)c2ccc(C)cc2)cc1,nt,nt,nt,nt,-2,nt
CC(=O)NNC(=O)c1cc2sccc2s1,nt,nt,0,-1,1,-4
Cc1nn(C)c2ncc(C(=O)c3cc(F)ccc3O)cc12,3,52*,3,nt,-5,-2
Cc1ccccc1N1CC(O)(c2cccs2)[N+]2=C1CCCC2 (centres undefined),4,-4,6,1,0,7
Cc1nnc(SC(C)C(=O)Nc2ccc3ccccc3c2)[nH]c1=O (centres undefined),nt,nt,nt,nt,1,nt
CN1/C(=C/C(=O)c2nc(S(C)(=O)=O)ncc2Cl)C(C)(C)c2ccccc21,2,57*,92*,1,-4,87*
C=CCn1c(C)cc(C2=NNC(=NCc3ccccc3)SC2)c1C,15*,-139,4,37,-5,0
CC(C)(C)c1nnc(N/N=C/c2ccccc2O)n(N)c1=O,10,76*,1,4,-3,-3
CC1=CC(=O)C(C(C)C)=C/C1=N/OS(=O)(=O)c1ccccc1,nt,nt,104*,1,-1,99*
CC(OC(=O)CCCN=C1NS(=O)(=O)c2ccccc21)C(=O)NC1CCCCC1C (centres undefined),nt,nt,nt,nt,-1,nt
Cc1nn2c(N)c(-c3ccccc3)cnc2c1-c1ccccc1,nt,nt,nt,nt,2,nt
SMILES,MT stabilizer,APP 5UTR inh,BaF3 parental,bCat nuc transl,IEC-6 cytotox,Ba/F3 V617F tox
c1ccc(CNc2ncnc3c2cnn3-c2ccccc2)cc1,54*,18,5,12,8,3
NC(=O)CC(NC(=O)Cc1ccc(Br)cc1)c1ccc(N2CCC(N3CCCC3)CC2)c([N+](=O)[O-])c1 (centres undefined),nt,nt,nt,nt,9,nt
O=S(=O)(c1ccc(N2CCC(c3ccc(Cl)cc3)=N2)cc1)N(CCO)CCO,2,-6,7,-2,0,-1
O=c1[nH]c(=O)n(-c2ccccc2)c2c1C(C(F)(F)F)(C(F)(F)F)N=C(C1CCCCC1)N2,3,3,40*,-2,4,4
C/C(N)=C(/C#N)C(=O)COC(=O)CNS(=O)(=O)c1ccc2ccccc2c1,nt,nt,60*,-3,5,51*
Cc1[nH]c2ccccc2c1-c1nc2ccccc2[nH]1,4,7,30*,-1,4,11
Cc1cccc(-c2nnc3sc(-c4ccccc4)nn23)c1,4,1,-1,-5,-12,-3
CCCC(=O)NC(c1ccc2c(c1)OCO2)c1cc(Cl)c2cccnc2c1O (centres undefined),4,75*,-1,0,-9,-5
Cc1ccc(C)c(C(=O)Nc2cc(C)nn2-c2nc(C)cc(C)n2)c1,13*,10,3,-1,-3,-2
CCCC(=O)NC(c1ccccc1OC)c1ccc2cccnc2c1O (centres undefined),5,75*,101*,1,101*,102*
Cc1nc2ccc(NS(=O)(=O)c3ccc4c(c3)OCCO4)cc2s1,2,-11,53*,0,14,42*
Cc1ncc(CN2CCC(C(=O)Nc3cccc(-c4cscn4)c3)CC2)cn1,nt,nt,nt,nt,-1,nt
O=C(/C(=C/c1ccc(Cl)cc1)c1nc2ccccc2[nH]1)c1ccccc1,47*,-84,-2,0,-11,-3
CCc1cccc(NC(=O)CCS(=O)(=O)c2ccc(Br)cc2)c1,nt,nt,nt,nt,1,nt
COc1ccc2nc(SCC(=O)N3CC(=O)Nc4ccccc43)c(C#N)cc2c1,27*,60*,3,nt,2,0
C=CCC1NS(=O)(=O)OC(CCc2ccccc2)C1O (centres undefined),nt,nt,nt,nt,-7,nt
CCN(CC)CCCN1CC(=O)N2[C@@H](Cc3c([nH]c4ccccc34)C2(C)C)C1=O,nt,nt,nt,nt,-1,nt
COc1cc(OC)cc(C(=O)NCC2CCCN(C(=O)c3csc(C(C)C)n3)C2)c1 (centres undefined),nt,nt,nt,nt,-1,nt
Cc1nn2c(NCc3ccccn3)cc(C(C)(C)C)nc2c1-c1ccccc1,nt,nt,-2,-1,0,-2
CN(C)c1ccc(/C=C(\C#N)C(=O)c2ccccc2)cc1,nt,nt,1,-2,6,0
Clc1ccc(Cn2ncc3c(NCc4ccccc4)ncnc32)c(Cl)c1,17*,13,2,10,7,2
Cc1ccc(C)c(OCc2cc(C(=O)NC3CCOC(C)(C)C3)no2)c1 (centres undefined),nt,nt,nt,nt,-8,nt
O=C(O)c1cc([N+](=O)[O-])cc2c1C=Cc1ccccc1O2,nt,nt,nt,nt,-6,nt
CCCCN1C(C(=O)Nc2ncccn2)=C(O)c2ccccc2S1(=O)=O,nt,nt,nt,nt,-2,nt
O=C(N/N=C/c1ccccc1)c1ccc(CN2C(=O)c3cccc4cccc2c34)cc1,7,13,10,-4,4,0
O=C1NC(=S)N/C1=C\c1ccc(Oc2ccc(C(F)(F)F)cc2[N+](=O)[O-])c(Cl)c1,nt,nt,-4,0,-2,-3
O=C(NNC(=O)C1CC(c2cccs2)=NO1)Nc1ccccc1 (centres undefined),nt,nt,nt,nt,0,nt
Cc1cc(C(C)(C)C)cc(C)c1Cn1c2[n+](c3ccc(C(F)(F)F)cc31)CCCCC2,3,6,53*,-2,5,49*
O=C(c1nnsc1S(=O)c1ccc(Cl)cc1)N1CCOCC1 (centres undefined),6,48*,40*,-3,14,90*
Cc1cc2c(cc3c(=O)n(CC(=O)NCCCN4CC(C)CC(C)C4)ncn32)s1 (centres undefined),nt,nt,nt,nt,2,nt
